Measured values from ChEMBL document CHEMBL1944603, “An efficient synthesis of highly functionalized novel chromeno[4,3-b]pyrroles and indolizino[6,7-b]indoles as potent antimicrobial and antioxidant agents” (2012).
Values after ≈ are worked out from the molar mass of the structure shown.

What was measured:
Type in all cases: functional
Pseudomonas aeruginosa [1] = assay: Antimicrobial activity against Pseudomonas aeruginosa at 50 ug/ml by agar diffusion assay
How it was run: (§1)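 Agar diffusion assay in duplicate against the human bacterial pathogens; tetracycline as reference control.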

Staphylococcus aureus [2] = assay: Antimicrobial activity against Staphylococcus aureus at 75 ug/ml by agar diffusion assay; how it was run: as §1
Klebsiella pneumoniae [3] = assay: Antimicrobial activity against Klebsiella pneumoniae at 75 ug/ml by agar diffusion assay; how it was run: as §1
[4] = tested on: Radical scavenging activity; assay: Antioxidant activity assessed as DPPH free radical scavenging activity at 50 ug by spectrophotometer
How it was run: (§2)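 DPPH radical scavenging measured spectrophotometrically by Blois's method at 50, 500 and 1000 µg. Absorbance read at 517 nm. Percent scavenging is the absorbance decrease at 517 nm relative to the absorbance of DPPH solution without test compound. L-ascorbic acid as standard.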

Staphylococcus aureus [5] = assay: Antimicrobial activity against Staphylococcus aureus at 50 ug/ml by agar diffusion assay; how it was run: as §1
[6] = tested on: Radical scavenging activity; assay: Antioxidant activity assessed as DPPH free radical scavenging activity at 1000 ug by spectrophotometer; how it was run: as §2
Bacillus subtilis [7] = assay: Antimicrobial activity against Bacillus subtilis at 25 ug/ml by agar diffusion assay; how it was run: as §1
Klebsiella pneumoniae [8] = assay: Antimicrobial activity against Klebsiella pneumoniae at 25 ug/ml by agar diffusion assay; how it was run: as §1
Klebsiella pneumoniae [9] = assay: Antimicrobial activity against Klebsiella pneumoniae at 50 ug/ml by agar diffusion assay; how it was run: as §1
Bacillus subtilis [10] = assay: Antimicrobial activity against Bacillus subtilis at 100 ug/ml by agar diffusion assay; how it was run: as §1
Pseudomonas aeruginosa [11] = assay: Antimicrobial activity against Pseudomonas aeruginosa at 25 ug/ml by agar diffusion assay; how it was run: as §1
Pseudomonas aeruginosa [12] = assay: Antimicrobial activity against Pseudomonas aeruginosa at 75 ug/ml by agar diffusion assay; how it was run: as §1
Klebsiella pneumoniae [13] = assay: Antimicrobial activity against Klebsiella pneumoniae at 100 ug/ml by agar diffusion assay; how it was run: as §1
Staphylococcus aureus [14] = assay: Antimicrobial activity against Staphylococcus aureus at 25 ug/ml by agar diffusion assay; how it was run: as §1
Fusarium oxysporum = assay: Antifungal activity against Fusarium oxysporum
How it was run: (§3)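 Agar diffusion assay in duplicate against the plant fungal pathogens; read-out as minimum inhibitory concentration (MIC); carbendazim as reference control.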

Pseudomonas aeruginosa [15] = assay: Antimicrobial activity against Pseudomonas aeruginosa at 100 ug/ml by agar diffusion assay; how it was run: as §1
[16] = tested on: Radical scavenging activity; assay: Antioxidant activity assessed as DPPH free radical scavenging activity at 500 ug by spectrophotometer; how it was run: as §2
Bacillus subtilis [17] = assay: Antimicrobial activity against Bacillus subtilis at 75 ug/ml by agar diffusion assay; how it was run: as §1
Bacillus subtilis [18] = assay: Antimicrobial activity against Bacillus subtilis at 50 ug/ml by agar diffusion assay; how it was run: as §1
Staphylococcus aureus [19] = assay: Antimicrobial activity against Staphylococcus aureus at 100 ug/ml by agar diffusion assay; how it was run: as §1
Macrophomina phaseolina = assay: Antifungal activity against Macrophomina phaseolina; how it was run: as §3

Row | Structure (SMILES) | inhibition zone (IZ) (Pseudomonas aeruginosa [1]) [mm] | inhibition zone (IZ) (Staphylococcus aureus [2]) [mm] | inhibition zone (IZ) (Klebsiella pneumoniae [3]) [mm] | Activity [4] [%] | inhibition zone (IZ) (Staphylococcus aureus [5]) [mm] | Activity [6] [%] | inhibition zone (IZ) (Bacillus subtilis [7]) [mm] | inhibition zone (IZ) (Klebsiella pneumoniae [8]) [mm] | inhibition zone (IZ) (Klebsiella pneumoniae [9]) [mm] | inhibition zone (IZ) (Bacillus subtilis [10]) [mm] | inhibition zone (IZ) (Pseudomonas aeruginosa [11]) [mm] | inhibition zone (IZ) (Pseudomonas aeruginosa [12]) [mm] | inhibition zone (IZ) (Klebsiella pneumoniae [13]) [mm] | MIC (Fusarium oxysporum) [µg/mL] | inhibition zone (IZ) (Pseudomonas aeruginosa [15]) [mm] | Activity [16] [%] | inhibition zone (IZ) (Bacillus subtilis [17]) [mm] | inhibition zone (IZ) (Bacillus subtilis [18]) [mm] | inhibition zone (IZ) (Staphylococcus aureus [19]) [mm] | MIC (Macrophomina phaseolina) [µg/mL] | other results
1 | COC(=O)[C@]12Cc3c([nH]c4ccccc34)[C@@H](c3cccc([N+](=O)[O-])c3)N1[C@@H]1c3ccccc3OC[C@@H]1C2 | 24 | 24 | 25 | 18 | 22 | 70 | 14 | 15 | 20 | 40 | 17 | 26 | 36 | 90 (≈ 182 µM) | 40 | 42 | 28 | 21 | 36 | 25 (≈ 50.5 µM) | inhibition zone (IZ) (Staphylococcus aureus [14]): 20 mm
2 | O=C1O[C@H]([C@@H](O)CO)C(O)=C1O |  |  |  | 95 |  | 99 |  |  |  |  |  |  |  |  |  | 97 |  |  |  |  | 
3 | COC(=O)[C@@]1(Cc2c[nH]c3ccccc23)C[C@H]2COc3ccccc3[C@H]2N1 | 15 | 20 | 21 | 29 | 15 | 64 | 11 | 11 | 15 | 26 | 10 | 21 | 23 | 75 (≈ 207 µM) | 23 | 51 | 20 | 15 | 23 | 60 (≈ 166 µM) | inhibition zone (IZ) (Staphylococcus aureus [14]): 10 mm
4 | COC(=O)Nc1nc2ccccc2[nH]1 [CARBENDAZIM] |  |  |  |  |  |  |  |  |  |  |  |  |  | 20 (≈ 105 µM) |  |  |  |  |  | 15 (≈ 78.5 µM) | 
5 | COC(=O)[C@]12Cc3c([nH]c4ccccc34)[C@@H](c3ccccc3)N1[C@@H]1c3ccccc3OC[C@@H]1C2 | 12 | 18 | 19 | 28 | 11 | 70 | 9 | 9 | 11 | 25 | 9 | 20 | 26 | 30 (≈ 66.6 µM) | 24 | 53 | 20 | 11 | 25 | 40 (≈ 88.8 µM) | inhibition zone (IZ) (Staphylococcus aureus [14]): 9 mm
6 | COC(=O)[C@]12Cc3c([nH]c4ccccc34)[C@@H](c3ccc(Cl)cc3)N1[C@@H]1c3ccccc3OC[C@@H]1C2 | 22 | 24 | 25 | 21 | 21 | 68 | 13.5 | 16 | 20 | 36 | 16 | 25 | 30 | 70 (≈ 144 µM) | 36 | 43 | 26 | 21 | 29 | 20 (≈ 41.2 µM) | inhibition zone (IZ) (Staphylococcus aureus [14]): 20 mm
7 | COC(=O)[C@]12Cc3c([nH]c4ccccc34)[C@@H](c3ccc(Cl)cc3)N1[C@@H]1c3c(ccc4ccccc34)OC[C@@H]1C2 | 16 | 20 | 22 | 26 | 17 | 75 | 12 | 11 | 15 | 26 | 12 | 20 | 25 | 90 (≈ 168 µM) | 26 | 44 | 21 | 18 | 28 | 105 (≈ 196 µM) | inhibition zone (IZ) (Staphylococcus aureus [14]): 14 mm
8 | COC(=O)[C@]12Cc3c([nH]c4ccccc34)[C@@H](c3ccc(C)cc3)N1[C@@H]1c3c(ccc4ccccc34)OC[C@@H]1C2 | 14 | 17 | 17 | 26 | 12 | 87 | 9 | 9 | 12 | 20 | 8 | 17 | 21 | 85 (≈ 165 µM) | 20 | 53 | 16 | 14 | 19 | 30 (≈ 58.3 µM) | inhibition zone (IZ) (Staphylococcus aureus [14]): 9 mm
9 | CN(C)[C@@H]1C(O)=C(C(N)=O)C(=O)[C@@]2(O)C(O)=C3C(=O)c4c(O)cccc4[C@@](C)(O)[C@H]3C[C@@H]12 [TETRACYCLINE] | 26 | 29 | 28 |  | 24 |  | 15 | 18 | 22 | > 40 | 20 | 28 | > 40 |  | > 40 |  | 29 | 24 | > 40 |  | inhibition zone (IZ) (Staphylococcus aureus [14]): 22 mm
10 | COC(=O)[C@]12Cc3c([nH]c4ccccc34)[C@@H](c3ccc(OC)cc3)N1[C@@H]1c3ccccc3OC[C@@H]1C2 | 11 | 16 | 19 | 28 | 12 | 68 | 8 | 8 | 11 | 19 | 7 | 15 | 20 | 35 (≈ 72.8 µM) | 20 | 50 | 18 | 11 | 18 | 50 (≈ 104 µM) | 
